Measured values published in ChEMBL document CHEMBL1949612, “Design, synthesis, and functionalization of dimeric peptides targeting chemokine receptor CXCR4” (J Med Chem, 2011).
*1 amine or outer side, *2 acyl side, *3 side chain or, on linkers, in order; H or OH if unused. Where a SMILES comes first, the peptide text is derived from it. Bridges are numbered along the chain shown (N, C = ends). Roman numbers before positions name the chains, in order. [ ]: non-standard residue; d: D form. The star is where a group is joined. C16 diacid = O=C(O)CCCCCCCCCCCCCCC(=O)*; Sebacoyl = O=C(CCCCCCCCC(=O)[*:2])[*:1]; 2Nal = N[C@@H](Cc1ccc2ccccc2c1)C(=O)O; Suberoyl = O=C(CCCCCCC(=O)[*:2])[*:1]; Adipoyl = O=C(CCCCC(=O)[*:2])[*:1]; Glutaryl = O=C(CCCC(=O)[*:2])[*:1]; dNMeOrn = CN[C@H](CCCN)C(=O)O; Suc = O=C(CCC(=O)[*:2])[*:1]

Target: C-X-C chemokine receptor type 4 (Homo sapiens, UniProt P61073)
Sequence (P61073 whole entry): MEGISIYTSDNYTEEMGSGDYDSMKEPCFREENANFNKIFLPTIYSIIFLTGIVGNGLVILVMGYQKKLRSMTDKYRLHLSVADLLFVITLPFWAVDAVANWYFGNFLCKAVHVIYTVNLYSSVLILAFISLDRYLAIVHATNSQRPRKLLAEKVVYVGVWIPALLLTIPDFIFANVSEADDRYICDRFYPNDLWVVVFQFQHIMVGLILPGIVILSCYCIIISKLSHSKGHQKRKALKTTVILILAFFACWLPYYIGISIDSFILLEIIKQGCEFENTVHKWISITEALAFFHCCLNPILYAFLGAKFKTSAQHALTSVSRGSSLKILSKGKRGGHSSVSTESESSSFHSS
Experiment: Displacement of [125I]-CPCR4 from CXCR4 receptor in human Jurkat cells after 2 hrs by gamma counting
Type: cell-based
Method in brief: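 Whole Jurkat cells (400000 per tube) in PBS/0.2% BSA were incubated with ~0.1 nM (3.1 kBq) 125I-CPCR4 and test peptide at 10^-11 to 10^-5 M, shaken 2 h at RT. Nonspecific binding was taken with 1 μM unlabeled CPCR4. Cells were pelleted, washed twice with cold PBS, and bound activity was counted. Runs were done in triplicate, repeated 2–3 times. IC50 was fitted by nonlinear regression.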

Row | IC50 [nM] | Compound
1 | 4 | CN1C(=O)[C@@H](Cc2ccc(O)cc2)NC(=O)CNC(=O)[C@H](Cc2ccc3ccccc3c2)NC(=O)[C@H](CCCN=C(N)N)NC(=O)[C@H]1CCCNC(=O)CCCCCCCCCCCC(=O)NCCC[C@@H]1C(=O)N[C@@H](CCCNC(N)=O)C(=O)N[C@@H](Cc2ccc3ccccc3c2)C(=O)NCC(=O)N[C@H](Cc2ccc(O)cc2)C(=O)N1C
2 | 6 | CN1C(=O)[C@@H](Cc2ccc(O)cc2)NC(=O)CNC(=O)[C@H](Cc2ccc3ccccc3c2)NC(=O)[C@H](CCCNC(=N)N)NC(=O)[C@H]1CCCNC(=O)CNC(=O)CCC(=O)NCC(=O)NCCC[C@@H]1C(=O)N[C@@H](CCCNC(=N)N)C(=O)N[C@@H](Cc2ccc3ccccc3c2)C(=O)NCC(=O)N[C@H](Cc2ccc(O)cc2)C(=O)N1C
3 | 14 | CN1C(=O)[C@@H](Cc2ccc(O)cc2)NC(=O)CNC(=O)[C@H](Cc2ccc3ccccc3c2)NC(=O)[C@H](CCCNC(=N)N)NC(=O)[C@H]1CCCNC(=O)CNC(=O)CCCC(=O)NCC(=O)NCCC[C@@H]1C(=O)N[C@@H](CCCNC(=N)N)C(=O)N[C@@H](Cc2ccc3ccccc3c2)C(=O)NCC(=O)N[C@H](Cc2ccc(O)cc2)C(=O)N1C
4 | 33 | CN1C(=O)[C@@H](Cc2ccc(O)cc2)NC(=O)CNC(=O)[C@H](Cc2ccc3ccccc3c2)NC(=O)[C@H](CCCNC(=N)N)NC(=O)[C@H]1CCCNC(=O)CCCCCCCCCCCCCCC(=O)NCCC[C@@H]1C(=O)N[C@@H](CCCNC(=N)N)C(=O)N[C@@H](Cc2ccc3ccccc3c2)C(=O)NCC(=O)N[C@H](Cc2ccc(O)cc2)C(=O)N1C (I: cyclo([2Nal]G[dY][dNMeOrn]R) / II: cyclo([2Nal]G[dY][dNMeOrn]R); linker I:4-II:4 via C16 diacid)
5 | 4 | CN1C(=O)[C@@H](Cc2ccc(O)cc2)NC(=O)CNC(=O)[C@H](Cc2ccc3ccccc3c2)NC(=O)[C@H](CCCNC(=N)N)NC(=O)[C@H]1CCCNC(=O)CCCC(=O)NCCC[C@@H]1C(=O)N[C@@H](CCCNC(=N)N)C(=O)N[C@@H](Cc2ccc3ccccc3c2)C(=O)NCC(=O)N[C@H](Cc2ccc(O)cc2)C(=O)N1C (I: cyclo([2Nal]G[dY][dNMeOrn]R) / II: cyclo([2Nal]G[dY][dNMeOrn]R); linker I:4-II:4 via Glutaryl)
6 | 3 | CN1C(=O)[C@@H](Cc2ccc(O)cc2)NC(=O)CNC(=O)[C@H](Cc2ccc3ccccc3c2)NC(=O)[C@H](CCCNC(=N)N)NC(=O)[C@H]1CCCNC(=O)CCCCCCC(=O)NCCC[C@@H]1C(=O)N[C@@H](CCCNC(=N)N)C(=O)N[C@@H](Cc2ccc3ccccc3c2)C(=O)NCC(=O)N[C@H](Cc2ccc(O)cc2)C(=O)N1C (I: cyclo([2Nal]G[dY][dNMeOrn]R) / II: cyclo([2Nal]G[dY][dNMeOrn]R); linker I:4-II:4 via Suberoyl)
7 | 12 | CN1C(=O)[C@@H](Cc2ccc(O)cc2)NC(=O)CNC(=O)[C@H](Cc2ccc3ccccc3c2)NC(=O)[C@H](CCCNC(=N)N)NC(=O)[C@H]1CCCNC(=O)CCC(=O)NCCC[C@@H]1C(=O)N[C@@H](CCCNC(=N)N)C(=O)N[C@@H](Cc2ccc3ccccc3c2)C(=O)NCC(=O)N[C@H](Cc2ccc(O)cc2)C(=O)N1C (I: cyclo([2Nal]G[dY][dNMeOrn]R) / II: cyclo([2Nal]G[dY][dNMeOrn]R); linker I:4-II:4 via Suc)

Continued, molecule first:

Row | Compound | IC50 [nM]
8 | CC(=O)NCCC[C@@H]1C(=O)N[C@@H](CCCNC(N)=O)C(=O)N[C@@H](Cc2ccc3ccccc3c2)C(=O)NCC(=O)N[C@H](Cc2ccc(O)cc2)C(=O)N1C | 1000
9 | CN1C(=O)[C@@H](Cc2ccc(O)cc2)NC(=O)CNC(=O)[C@H](Cc2ccc3ccccc3c2)NC(=O)[C@H](CCCNC(=N)N)NC(=O)[C@H]1CCCN | 6
10 | CC(=O)NCCC[C@@H]1C(=O)N[C@@H](CCCNC(=N)N)C(=O)N[C@@H](Cc2ccc3ccccc3c2)C(=O)NCC(=O)N[C@H](Cc2ccc(O)cc2)C(=O)N1C | 60
11 | CN1C(=O)[C@@H](Cc2ccc(O)cc2)NC(=O)CNC(=O)[C@H](Cc2ccc3ccccc3c2)NC(=O)[C@H](CCCN=C(N)N)NC(=O)[C@H]1CCCNC(=O)CCCC(=O)NCCC[C@@H]1C(=O)N[C@@H](CCCNC(N)=O)C(=O)N[C@@H](Cc2ccc3ccccc3c2)C(=O)NCC(=O)N[C@H](Cc2ccc(O)cc2)C(=O)N1C | 19
12 | CN1C(=O)[C@@H](Cc2ccc(O)cc2)NC(=O)CNC(=O)[C@H](Cc2ccc3ccccc3c2)NC(=O)[C@H](CCCN=C(N)N)NC(=O)[C@H]1CCCNC(=O)CNC(=O)CC(=O)NCC(=O)NCCC[C@@H]1C(=O)N[C@@H](CCCN=C(N)N)C(=O)N[C@@H](Cc2ccc3ccccc3c2)C(=O)NCC(=O)N[C@H](Cc2ccc(O)cc2)C(=O)N1C | 8
13 | CN1C(=O)[C@@H](Cc2ccc(O)cc2)NC(=O)CNC(=O)[C@H](Cc2ccc3ccccc3c2)NC(=O)[C@H](CCCNC(=N)N)NC(=O)[C@H]1CCCNC(=O)C[C@H](NC(=O)CCCCCNC(=O)CN1CCN(CC(=O)O)CCN(CC(=O)O)CCN(CC(=O)O)CC1)C(=O)NCCC[C@@H]1C(=O)N[C@@H](CCCNC(=N)N)C(=O)N[C@@H](Cc2ccc3ccccc3c2)C(=O)NCC(=O)N[C@H](Cc2ccc(O)cc2)C(=O)N1C | 98
14 | CN1C(=O)[C@@H](Cc2ccc(O)cc2)NC(=O)CNC(=O)[C@H](Cc2ccc3ccccc3c2)NC(=O)[C@H](CCCNC(=N)N)NC(=O)[C@H]1CCCNC(=O)CC(CC(=O)NCCC[C@@H]1C(=O)N[C@@H](CCCNC(=N)N)C(=O)N[C@@H](Cc2ccc3ccccc3c2)C(=O)NCC(=O)N[C@H](Cc2ccc(O)cc2)C(=O)N1C)NC(=O)CCCCCNC(=O)CN1CCN(CC(=O)O)CCN(CC(=O)O)CCN(CC(=O)O)CC1 (stereo partly drawn) | 31
15 | CN1C(=O)[C@@H](Cc2ccc(O)cc2)NC(=O)CNC(=O)[C@H](Cc2ccc3ccccc3c2)NC(=O)[C@H](CCCNC(=N)N)NC(=O)[C@H]1CCCNC(=O)CNC(=O)C[C@H](NC(=O)CCCCCNC(=O)CN1CCN(CC(=O)O)CCN(CC(=O)O)CCN(CC(=O)O)CC1)C(=O)NCC(=O)NCCC[C@@H]1C(=O)N[C@@H](CCCNC(=N)N)C(=O)N[C@@H](Cc2ccc3ccccc3c2)C(=O)NCC(=O)N[C@H](Cc2ccc(O)cc2)C(=O)N1C | 39
16 | CN1C(=O)[C@@H](Cc2ccc(O)cc2)NC(=O)CNC(=O)[C@H](Cc2ccc3ccccc3c2)NC(=O)[C@H](CCCN=C(N)N)NC(=O)[C@H]1CCCNC(=O)CNC(=O)CC(CC(=O)NCC(=O)NCCC[C@@H]1C(=O)N[C@@H](CCCN=C(N)N)C(=O)N[C@@H](Cc2ccc3ccccc3c2)C(=O)NCC(=O)N[C@H](Cc2ccc(O)cc2)C(=O)N1C)NC(=O)CCCCCNC(=O)CN1CCN(CC(=O)O)CCN(CC(=O)O)CCN(CC(=O)O)CC1 | 17
17 | CN1C(=O)[C@@H](Cc2ccc(O)cc2)NC(=O)CNC(=O)[C@H](Cc2ccc3ccccc3c2)NC(=O)[C@H](CCCN=C(N)N)NC(=O)[C@H]1CCCNC(=O)CCCCC(=O)NCCC[C@@H]1C(=O)N[C@@H](CCCN=C(N)N)C(=O)N[C@@H](Cc2ccc3ccccc3c2)C(=O)NCC(=O)N[C@H](Cc2ccc(O)cc2)C(=O)N1C (I: cyclo([2Nal]G[dY][dNMeOrn]R) / II: cyclo([2Nal]G[dY][dNMeOrn]R); linker I:4-II:4 via Adipoyl) | 4
18 | CN1C(=O)[C@@H](Cc2ccc(O)cc2)NC(=O)CNC(=O)[C@H](Cc2ccc3ccccc3c2)NC(=O)[C@H](CCCN=C(N)N)NC(=O)[C@H]1CCCNC(=O)CCCCCCCCC(=O)NCCC[C@@H]1C(=O)N[C@@H](CCCN=C(N)N)C(=O)N[C@@H](Cc2ccc3ccccc3c2)C(=O)NCC(=O)N[C@H](Cc2ccc(O)cc2)C(=O)N1C (I: cyclo([2Nal]G[dY][dNMeOrn]R) / II: cyclo([2Nal]G[dY][dNMeOrn]R); linker I:4-II:4 via Sebacoyl) | 2
